Assay [1] in a line: Inhibition of PGPH catalytic activity of 20S proteasome in human erythrocytes. The method in brief:
(§1)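 Purified human erythrocyte 20S core particle (100–200 ng) mixed with inhibitors at varied concentrations in 25 mM HEPES pH 7.6, 0.5 mM EDTA, 0.03% SDS; SDS left out for the trypsin-like assay. Started by adding fluorogenic AMC substrate: Suc-LLVY-AMC (chymotrypsin-like), Boc-LRR-AMC (trypsin-like), Z-LLE-AMC (PGPH). Fluorescence read up to 1 h (ex 380, em 460 nm). Activity from slope; IC50 derived.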

The nature of assay [2]: Inhibition of trypsin-like activity of 20S proteasome in human erythrocytes. The method in brief: as §1
The nature of assay [3]: Inhibition of chymotrypsin-like activity of 20S proteasome in human erythrocytes. The method in brief:
as §1

The subject of a further assay is HeLa. The assay can be described thus: Growth inhibition of human HeLa cells after 48 hrs by MTT assay. It counts as functional, cell-based. The method in brief: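 HeLa cells grown in RPMI 1640 with 10% heat-inactivated fetal calf serum plus penicillin/streptomycin under 5% CO2. Inhibitors added at various concentrations for 48 h. Viability by MTT, absorbance at 570 nm. IC50 taken from growth inhibition.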

The target of assay [4] is T1, Proteasome component C5 (Homo sapiens) (UniProt P20618).
T1 sequence (whole entry): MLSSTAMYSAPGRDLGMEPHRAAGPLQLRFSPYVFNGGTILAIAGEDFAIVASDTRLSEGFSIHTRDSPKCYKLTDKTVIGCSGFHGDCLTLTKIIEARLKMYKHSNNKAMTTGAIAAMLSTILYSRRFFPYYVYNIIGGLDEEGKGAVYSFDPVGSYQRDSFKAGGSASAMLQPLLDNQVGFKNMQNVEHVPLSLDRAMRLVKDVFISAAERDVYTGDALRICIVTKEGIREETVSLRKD
The assay can be described thus: Inhibition of MG132 binding to beta-1 subunit of 20S proteasome in human HeLa cells at 1 uM by Western blotting analysis. Format: cell-based. The procedure, abridged: (§2)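 Competition in intact HeLa cells. Cells were preincubated 1 h at 37 °C in serum-free medium with various concentrations of MG132, then given 1.0 µM dansyl-KF33955 for another hour. Cells were pelleted, lysed by sonication in urea/thiourea denaturing buffer, and resolved by SDS-PAGE. Remaining β subunit labeling was detected by anti-dansyl immunoblot.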

For assay [5], the target named is T2, Proteasome Macropain subunit MB1 (Homo sapiens) (UniProt P28074).
T2 sequence (whole entry): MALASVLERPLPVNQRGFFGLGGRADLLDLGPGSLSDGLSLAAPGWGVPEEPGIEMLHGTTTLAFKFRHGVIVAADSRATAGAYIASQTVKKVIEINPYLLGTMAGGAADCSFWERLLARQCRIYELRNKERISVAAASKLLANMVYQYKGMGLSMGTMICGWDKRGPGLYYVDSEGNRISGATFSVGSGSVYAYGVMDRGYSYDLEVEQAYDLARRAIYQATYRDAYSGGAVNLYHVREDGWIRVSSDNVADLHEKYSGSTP
The assay is described as follows: Inhibition of MG132 binding to beta5 subunit of 20S proteasome in human HeLa cells at 1 uM by Western blotting analysis. Format: cell-based. The procedure, abridged:
as §2
(In general: Immunoblotting shows a protein as a band on a membrane.)

Assay [6] deals with Proteasome Macropain subunit (Homo sapiens) (UniProt P49721). The assay is described as follows: Inhibition of clasto-lactacystin binding to beta2 subunit of 20S proteasome in human HeLa cells at 1 uM by Western blotting analysis. It counts as cell-based.
The target of assay [7] is T2, Proteasome Macropain subunit MB1 (Homo sapiens). The assay can be described thus: Inhibition of clasto-lactacystin binding to beta5 subunit of 20S proteasome in human HeLa cells at 1 uM by Western blotting analysis. It counts as cell-based.
Assay [8] has the same target. The assay is described as follows: Binding affinity to 20S proteasome beta5 subunit in human HeLa cell extract at 1 uM by Western blotting analysis. It counts as cell-free. The procedure, abridged: (§3)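 26S proteasome extract from HeLa cells at 50–80% confluency. Cells were washed in ice-cold PBS and resuspended in pH 7.5 Tris buffer with sucrose, MgCl2, EDTA, DTT and 1 mM ATP. They were permeabilized with 0.025% digitonin for 5 min on ice, and the cytosol was recovered at 15,000g. The extract was labeled with 1.0 µM dansyl-KF33955 for various times, diluted in 2× denaturing buffer, resolved by SDS-PAGE and immunoblotted with anti-dansyl antibody.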

For assay [9], the target named is Proteasome Macropain subunit (Homo sapiens) (UniProt P49721). The assay is described as follows: Binding affinity to 20S proteasome beta2 subunit in human HeLa cell extract at 1 uM by Western blotting analysis. Format: cell-free. The method in brief: as §3
Assay [10] concerns the target T1, Proteasome component C5 (Homo sapiens). The assay can be described thus: Binding affinity to 20S proteasome beta-1 subunit in intact human HeLa cells at 1 uM by Western blotting analysis. It counts as cell-based. To be noted: TDE = time-dependent effect. The method in brief: (§4)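 Intact HeLa cells (RPMI 1640, 10% FCS) incubated with 1.0 µM dansyl-KF33955 at 37 °C in serum-free medium for varying times. Cells were pelleted, put in urea/thiourea denaturing buffer at 4 °C and sonicated. Lysates were run on SDS-PAGE and blotted to PVDF. Labeled β subunits were detected with anti-dansyl monoclonal antibody and ECL.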

For assay [11] the target is unchanged. The assay is described as follows: Binding affinity to 20S proteasome beta-1 subunit in human erythrocyte at 1 uM after 0.5 hr by Western blotting analysis. The procedure, abridged: (§5)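 Purified human erythrocyte 20S core particle solution incubated with 1.0 µM dansyl-KF33955 for various times, then diluted directly in 2× denaturing buffer (urea/thiourea/CHAPS/Triton, pH 8.8). Proteins resolved by SDS-PAGE and transferred to PVDF. Labeled β subunits detected by immunoblot with anti-dansyl monoclonal antibody and ECL.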

The target of assay [12] is T2, Proteasome Macropain subunit MB1 (Homo sapiens). The assay is described as follows: Binding affinity to 20S proteasome beta5 subunit in human erythrocyte at 1 uM by Western blotting analysis. The method in brief:
as §5

For assay [13], the target named is Proteasome Macropain subunit (Homo sapiens) (UniProt P49721). The assay is described as follows: Binding affinity to 20S proteasome beta2 subunit in intact human HeLa cells at 1 uM by Western blotting analysis. It counts as cell-based. To be noted: TDE = time-dependent effect. The method in brief: as §4
The target is the same in assay [14]. The assay is described as follows: Binding affinity to 20S proteasome beta2 subunit in human erythrocyte at 1 uM after 1 hr by Western blotting analysis. The procedure, abridged: as §5
For assay [15], the target named is T1, Proteasome component C5 (Homo sapiens). The assay is described as follows: Binding affinity to 20S proteasome beta-1 subunit in human erythrocyte at 1 uM by Western blotting analysis. The procedure, abridged:
as §5

Assay [16] deals with Proteasome Macropain subunit (Homo sapiens) (UniProt P49721). The assay is described as follows: Binding affinity to 20S proteasome beta2 subunit in human erythrocyte at 1 uM by Western blotting analysis. The procedure, abridged: as §5
For assay [17], the target named is Proteasome subunit beta type-5 (Homo sapiens) (UniProt P28074). The assay can be described thus: Binding affinity to 20S proteasome beta5 subunit in human erythrocyte at 1 uM after 0.5 hr by Western blotting analysis.
For assay [18], the target named is T2, Proteasome Macropain subunit MB1 (Homo sapiens). The assay is described as follows: Binding affinity to 20S proteasome beta5 subunit in intact human HeLa cells at 1 uM by Western blotting analysis. Format: cell-based. As to conditions: TDE = time-dependent effect. The procedure, abridged:
as §4

Assay [19] has the same target. The assay can be described thus: Binding affinity to 20S proteasome beta5 subunit in human erythrocyte at 1 uM after 1 hr by Western blotting analysis. The method in brief:
as §5

In assay [20] the target is T1, Proteasome component C5 (Homo sapiens). The assay is described as follows: Binding affinity to 20S proteasome beta-1 subunit in human erythrocyte at 1 uM after 1 hr by Western blotting analysis. The procedure, abridged: as §5
Assay [21] has the same target. The assay can be described thus: Binding affinity to 26S proteasome beta-1 subunit in human HeLa cell extract at 1 uM by Western blotting analysis. Format: cell-free. The procedure, abridged:
as §3

Assay [22] has as its target Proteasome Macropain subunit (Homo sapiens) (UniProt P49721). The assay is described as follows: Binding affinity to 20S proteasome beta2 subunit in human erythrocyte at 1 uM after 0.5 hr by Western blotting analysis. The method in brief: as §5

The source made the active and inactive calls. No cut-off for these calls is given here. Residues, ends and D or L forms follow the SMILES beside them. *: point of attachment. Cbz = O=C(OCc1ccccc1)*

Proteasome Macropain subunit (Homo sapiens), sequence (P49721 whole entry): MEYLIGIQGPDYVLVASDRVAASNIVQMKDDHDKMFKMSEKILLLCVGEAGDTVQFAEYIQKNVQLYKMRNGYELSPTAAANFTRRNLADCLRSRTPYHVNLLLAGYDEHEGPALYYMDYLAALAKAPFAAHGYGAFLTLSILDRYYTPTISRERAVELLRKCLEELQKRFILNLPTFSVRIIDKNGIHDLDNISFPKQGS

Broadly, the IC50 is the midpoint of a concentration-inhibition curve. Low values mean higher potency, high ones lower potency. Regarding `CC[C@H](C)[C@@H]1C(=O)O[C@H]1C(=O)N[C@H]1C[C@H]1C[C@H](NC(=O)[C@H](C)N)C(=O)O` [BELACTOSIN A], the IC50 was determined as 14000 nM in [1], 4900 nM in assay [2], 820 nM in assay [3] and 37000 nM in the assay with HeLa.
`CC(C)C[C@@H](C=O)NC(=O)[C@H](CC(C)C)NC(=O)[C@H](CC(C)C)NC(=O)OCc1ccccc1` [MG-132] (Cbz-Leu-Leu-Leu-aldehyde): the outcome in assay [4] and in assay [5] was Active. The IC50 was found to be 120 nM in assay [1], 2100 nM in [2] and 11 nM in [3].
Regarding `CC(C)[C@H](O)[C@]12NC(=O)[C@H](C)[C@@H]1OC2=O`, the half-maximal inhibitory concentration (IC50) in assay [1] was found to be 8300 nM; in [2] it was 690 nM; in [3], 29 nM. Besides, the result in assay [6] and in assay [7] was Active.
For `CC[C@H](C)[C@@H]1C(=O)O[C@H]1C(=O)N[C@H]1C[C@H]1C[C@H](NC(=O)[C@H](C)N)C(=O)OCc1ccccc1`, the half-maximal inhibitory concentration (IC50) was found to be 3700 nM in [1], 450 nM in assay [2], 340 nM in assay [3] and 500 nM in the assay on HeLa.
Regarding `CC[C@H](C)[C@@H]1C(=O)O[C@H]1C(=O)N[C@H]1C[C@H]1C[C@H](NC(=O)[C@H](C)NC(=O)CCCCCNS(=O)(=O)c1cccc2c(N(C)C)cccc12)C(=O)OCc1ccccc1`, the result in assay [4], in assay [8], in [9], in [5], in assay [11] and in assay [12] was Active. Besides, the outcome in assay [14], in [15], in [6], in [16], in assay [17] and in assay [7] was Active. Moreover, the result in assay [19], in assay [20], in [21] and in assay [22] was Active. The concentration for half-maximal inhibition (IC50) in [1] came to 150 nM; in assay [2], 2100 nM; in [3] it was 29 nM; in the assay with HeLa, 9800 nM. In addition, the Activity entry in assay [10], in assay [13] and in assay [18] was “tde” throughout.

The record behind these values is ChEMBL document CHEMBL1152217, “Affinity labeling of the proteasome by a belactosin A derived inhibitor” (Bioorg Med Chem Lett, 2008).
